Experimental data published in article PMC3687671 (British Journal of Pharmacology, 2013).
“Also recorded” adds a separate entry of the source. Like-named read-outs stand apart in the source and are kept apart here. Values belong to the compound of their own block, whether it stands above or below them.

Legend:
human CBS = molecular target: T1, human CBS (Homo sapiens, UniProt P35520); test: H2S production by purified recombinant GST-CBS; type: biochemical
T1 sequence (P35520 1-551): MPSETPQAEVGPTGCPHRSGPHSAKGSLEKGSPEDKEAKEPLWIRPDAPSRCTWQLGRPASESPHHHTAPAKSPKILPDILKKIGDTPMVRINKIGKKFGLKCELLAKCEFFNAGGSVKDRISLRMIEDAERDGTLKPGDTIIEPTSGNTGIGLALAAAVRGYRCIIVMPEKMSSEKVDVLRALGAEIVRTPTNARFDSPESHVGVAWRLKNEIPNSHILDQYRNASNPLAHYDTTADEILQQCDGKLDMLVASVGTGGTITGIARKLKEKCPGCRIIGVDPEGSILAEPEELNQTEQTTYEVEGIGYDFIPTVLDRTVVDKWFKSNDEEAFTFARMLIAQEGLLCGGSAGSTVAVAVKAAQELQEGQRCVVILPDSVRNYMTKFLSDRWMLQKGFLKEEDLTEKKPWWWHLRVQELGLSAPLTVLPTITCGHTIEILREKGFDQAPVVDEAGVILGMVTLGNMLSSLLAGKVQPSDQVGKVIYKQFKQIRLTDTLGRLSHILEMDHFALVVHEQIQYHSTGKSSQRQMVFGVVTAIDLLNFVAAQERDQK
Outline: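 Human CBS was expressed as an N-terminal GST fusion in E. coli BL21(DE3) Codon Plus (0.3 mM δ-ALA, 0.1 mM IPTG, overnight at 30°C) and purified by GSH affinity. Each 100 μL reaction held 5 μg enzyme, 0.01 mM PLP, 1 mM L-cys, 1 mM homocysteine and 50 mM sodium phosphate pH 8.2. Test compound went in 15 min before substrate, then 60 min at 37°C. Stopped with ZnAc/TCA; methylene blue A655 against H2S standard curve; n = 9.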

human CSE = human CSE (Homo sapiens, UniProt P32929); test: H2S production by purified recombinant GST-CSE; type: biochemical; settings: for IC50: 10 μM PLP, 1 mM L-cys, inhibitor added 15 min before L-cys, 60 min, 37°C
human CSE, sequence (P32929 whole entry, the tested form may be a part): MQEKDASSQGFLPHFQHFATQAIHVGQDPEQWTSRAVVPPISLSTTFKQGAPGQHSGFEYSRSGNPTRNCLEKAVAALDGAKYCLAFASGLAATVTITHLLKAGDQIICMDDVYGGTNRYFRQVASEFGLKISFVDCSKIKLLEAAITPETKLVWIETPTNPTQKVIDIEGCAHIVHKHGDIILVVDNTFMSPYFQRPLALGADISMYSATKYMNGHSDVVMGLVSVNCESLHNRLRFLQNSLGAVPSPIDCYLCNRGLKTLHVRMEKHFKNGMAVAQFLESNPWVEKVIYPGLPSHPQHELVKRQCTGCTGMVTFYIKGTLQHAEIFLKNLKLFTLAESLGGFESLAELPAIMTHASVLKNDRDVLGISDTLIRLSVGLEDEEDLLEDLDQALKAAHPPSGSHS
Outline: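 Human CSE was made as a GST fusion in E. coli BL21(DE3) Codon Plus (0.1 mM IPTG, overnight at 18°C) and GSH-affinity purified. Each 100 μL reaction held 5 μg enzyme, 0.01 mM PLP, 1 mM L-cys and 50 mM sodium phosphate pH 8.2. Test compound was preincubated 15 min before L-cys, then 60 min at 37°C. ZnAc then TCA; methylene blue absorbance at 655 nm read against H2S calibration; n = 9.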

rat aortic rings = test: Isolated rat aortic ring assay; settings: cumulative concentration-response
Outline: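 Thoracic aortic rings (2–3 mm) from Sprague–Dawley rats (~300 g) were held in oxygenated Krebs–Henseleit at 37°C under 1 g resting tension, with isometric force recorded. Test compound was added 20 min before 1 μM phenylephrine. At the contraction plateau, cumulative L-cys concentration–response curves were run. At least four rings, each from a different rat; mean ± SEM.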

CBS H2S production (% of control) (human CBS; 0.1 mM compound): 86.4 ± 9.4 % of control
CBS H2S production (% of control) (human CBS; 1 mM compound): 88.4 ± 2.1 % of control
CSE H2S production (% of control) (human CSE; 0.1 mM compound): 93.3 ± 23.0 % of control
Effect on CSE activity (human CSE; 1 mM): showed a tendency to reduce CSE activity
Compound: NNC(=O)c1ccncc1 [Isoniazid, isoniazid]

Potency on CBS relative to HA (human CBS): fourfold
Selectivity for CBS (fold lower IC50 for CBS versus CSE) (human CBS; IC50 CSE / IC50 CBS): fourfold
IC50 (human CSE; read-out: CSE, IC50, 5 μg CSE): 289 ± 7 µM
Compound: N[C@H](C(=O)O)C(F)(F)F [Trifluoroalanine, trifluoroalanine]

Inhibition of CSE activity (human CSE; 5 μM): did not inhibit CSE activity
Maximal inhibition of CSE activity (human CSE; 250 μM): 75%
Compound: CCN(CC)/[N+]([O-])=N/O.CCNCC [DEA/NO, diethylamine NONOate]
Effect on CBS activity (human CBS; NO donor, up to 250 μM): did not affect CBS activity; also recorded: CBS was resistant
Effect on CSE activity (human CSE; NO donor, concentration-response): concentration dependently attenuated CSE activity

CBS H2S production (% of control) (human CBS; 0.1 mM compound): 74.0 ± 12.8 % of control
CBS H2S production (% of control) (human CBS; 1 mM compound): 90.1 ± 14.3 % of control
CSE H2S production (% of control) (human CSE; 0.1 mM compound): 96.7 ± 7.1 % of control
CSE H2S production (% of control) (human CSE; 1 mM compound): 81.7 ± 12.5 % of control
Compound: C#CCN(C)Cc1ccccc1 [Pargyline, pargyline]
Effect on CBS activity (human CBS; 0.1 and 1 mM (Table 2)): failed to significantly reduce CSE or CBS activity
Effect on CSE activity (human CSE; 0.1 and 1 mM (Table 2)): failed to significantly reduce CSE or CBS activity

IC50 (human CSE; CSE, IC50, 5 μg CSE): 1 ± 0.1 µM
Compound: NCCO/C=C/[C@H](N)C(=O)O [AVG, aminoethoxyvinylglycine]
Effect on CBS activity (human CBS; up to 1 mM): Neither PAG nor AVG had any effect on CBS activity; also recorded: failed to reduce CBS activity

CBS H2S production (% of control) (human CBS; 0.1 mM compound): 88.4 ± 7.4 % of control
CBS H2S production (% of control) (human CBS; 1 mM compound): 93.8 ± 9.9 % of control
CSE H2S production (% of control) (human CSE; 0.1 mM compound): 86.7 ± 17.8 % of control
CSE H2S production (% of control) (human CSE; 1 mM compound): 76.7 ± 11.3 % of control
Compound: C#CCOc1ccc(N)cc1C(=O)NCCCC [Parsalmide]
Effect on CBS activity (human CBS; 0.1 and 1 mM (Table 2)): failed to significantly reduce CSE or CBS activity
Effect on CSE activity (human CSE; 0.1 and 1 mM (Table 2)): failed to significantly reduce CSE or CBS activity

The next lines start with the compound.

Compound: N[C@H](CS)C(=O)O [D-cysteine]
Relaxation of phenylephrine-contracted aortic rings (rat aortic rings): but not D-cysteine, led to a concentration-dependent relaxation

Compound: C[Se]C[C@H](N)C(=O)O [Methylseleno-cysteine, methylselenocysteine]
CBS H2S production (% of control) (human CBS; 0.1 mM compound): 95.5 ± 2.1 % of control
CBS H2S production (% of control) (human CBS; 1 mM compound): 79.2 ± 5.1 % of control
Effect on CBS activity (human CBS; 0.1 and 1 mM (Table 2)): did not inhibit the activity of neither CBS nor CSE
CSE H2S production (% of control) (human CSE; 0.1 mM compound): 85.5 ± 4.4 % of control
CSE H2S production (% of control) (human CSE; 1 mM compound): 79.7 ± 4.3 % of control
Effect on CSE activity (human CSE; 0.1 and 1 mM (Table 2)): did not inhibit the activity of neither CBS nor CSE

Compound: N[C@@H]1CON=C1O [D-Cycloserine, D-cycloserine]
CBS H2S production (% of control) (human CBS; 0.1 mM compound): 94.2 ± 20.5 % of control
CBS H2S production (% of control) (human CBS; 1 mM compound): 80.6 ± 21.0 % of control
CSE H2S production (% of control) (human CSE; 0.1 mM compound): 83.3 ± 19.2 % of control
Effect on CSE activity (human CSE; 1 mM): showed a tendency to reduce CSE activity
CSE H2S production (% of control) (human CSE; 1 mM compound): 73.3 ± 18.6 % of control

Compound: N[C@@H](CS)C(=O)O [L-cys, L-cysteine]
Relaxation of phenylephrine-contracted aortic rings (rat aortic rings): led to a concentration-dependent relaxation

Compound: NO [HA, hydroxylamine]
Inhibition of CBS (human CBS; 100 μM): approximately 30%
Inhibition of CSE activity (human CSE; 5 μM): approximately 60%
Inhibition of CSE activity (human CSE; 50 μM): abolished CSE activity
Selectivity towards CSE versus CBS (human CSE; IC50 CBS / IC50 CSE): 60 fold
IC50 (human CSE; read-out: CSE, IC50, 5 μg CSE): 4.83 ± 0.31 µM
